Laboratory results: publication PMC10195017 (Journal of Immunotherapy and Precision Oncology, 2023)
“Also recorded” adds a separate entry of the source. Read-outs that look alike come from different tables or passages of the source. Blank lines part the entries; values can stand above or below the molecule they belong to.

Legend:
D4M.3A = assay: In vivo tumor growth, D4M.3A syngeneic tumor model; set-up: species or system C57BL/6J mice; details: for tumor growth, comparison of both salt forms: 32 mg/kg IP, QD, D4M.3A tumor-challenged mice, with and without anti-PD-1; for tumor growth, combination effect: combination with anti-PD-1, D4M.3A model; for tumor growth response: monotherapy, poorly immunogenic D4M.3A model, high doses of MPT-0118 or MPT-0308
Outline: (§1)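 Mice were 6-week-old male C57BL/6J, n = 10 per cohort. Tumor cells were trypsinized and spun 400g for 5 min, then put into the right hind flank: MC38 1 × 10^6 in 50:50 Cultrex:PBS, D4M.3A 1 × 10^6 in PBS, B16.F10 0.5 × 10^6 in HBSS. Test compound given once daily IP or by oral gavage from day 7 (B16.F10), 8 (MC38) or 9 (D4M.3A). Anti-PD-1, 200 μg IP ×3, every other day, 6 h after compound. Caliper volume = w² × l/2. Two-way ANOVA/Bonferroni on last treatment day.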

B16.F10 = assay: In vivo tumor growth, B16.F10 syngeneic tumor model; set-up: species or system C57BL/6J mice; details: combination with anti-PD-1
Outline: as §1

tumor-infiltrating Tregs = assay: Flow cytometry of tumor-infiltrating Tregs in D4M.3A-injected mice; format: in vivo, C57BL/6J mice; details: combination therapy with anti-PD-1; D4M.3A tumors; mean ± SEM; pooled MPT-0118 and MPT-0308 (n = 16)
[1] = Plasma and tumor pharmacokinetics at steady-state in D4M.3A tumor-bearing mice; format: in vivo, C57BL/6J mice; details: 64 mg/kg/day oral, steady-state after 21 days
Outline: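 Male C57BL/6J mice bearing D4M.3A tumors were pretreated for 21 days with the test compound (succinate salt) at 64 mg/kg orally. Plasma and tumor drug concentrations were then measured at steady state.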

circulating Tregs = assay: Circulating Treg frequencies in non-tumor-bearing rats; format: in vivo, Harlan Sprague Dawley rats; details: 30 mg/kg orally, daily, 15 days; female rats; vs vehicle
Outline: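 Female Harlan Sprague Dawley rats, non-tumor-bearing, received the test compound at 30 mg/kg orally once daily for 15 days, with a vehicle group (n = 5 per cohort). Blood was drawn from the same animals on days −1, 3, 5, 7, 10 and 14. After red cell lysis, samples got viability dye, CD3/CD4/CD8/CD25 surface staining, fixation and permeabilization, and FoxP3 staining. Tregs (CD3+CD4+CD8α−FoxP3+) were counted as % of CD4+ cells and normalized to day −1 (100%). Unpaired t test per time point […].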

PDOTS = assay: Viability of patient-derived organotypic tumor spheroids; format: cell-based, human; details: 5 μM in combination with anti-PD-1, + αIFNγ 10 μg/mL
Outline: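 Colorectal cancer and melanoma resection samples were made into organotypic spheroids that kept their native immune cells. These were embedded in collagen in a 3D microfluidic device and cultured 5–7 days in DMEM with the test compound (3–5 μM). Arms were ± pembrolizumab 250 μg/mL, each ± anti-human IFNγ 10 μg/mL. Viability was measured by Hoechst 33342/propidium iodide imaging (45 min, 37 °C, 5% CO2) as live cell area. Results were given as percent change versus untreated control.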

MC38 = assay: In vivo tumor growth, MC38 syngeneic tumor model; set-up: species or system C57BL/6J mice
Outline: as §1

MALT1 [2] = molecular target: T1, MALT1 (Mus musculus, UniProt Q2TBA3); assay: MALT1-cleaved CYLD-ct flow cytometry assay in murine CD4+ T cells; format: cell-based; details: for MALT1 inhibition: murine CD4+ T cells
T1 sequence (Q2TBA3 1-832): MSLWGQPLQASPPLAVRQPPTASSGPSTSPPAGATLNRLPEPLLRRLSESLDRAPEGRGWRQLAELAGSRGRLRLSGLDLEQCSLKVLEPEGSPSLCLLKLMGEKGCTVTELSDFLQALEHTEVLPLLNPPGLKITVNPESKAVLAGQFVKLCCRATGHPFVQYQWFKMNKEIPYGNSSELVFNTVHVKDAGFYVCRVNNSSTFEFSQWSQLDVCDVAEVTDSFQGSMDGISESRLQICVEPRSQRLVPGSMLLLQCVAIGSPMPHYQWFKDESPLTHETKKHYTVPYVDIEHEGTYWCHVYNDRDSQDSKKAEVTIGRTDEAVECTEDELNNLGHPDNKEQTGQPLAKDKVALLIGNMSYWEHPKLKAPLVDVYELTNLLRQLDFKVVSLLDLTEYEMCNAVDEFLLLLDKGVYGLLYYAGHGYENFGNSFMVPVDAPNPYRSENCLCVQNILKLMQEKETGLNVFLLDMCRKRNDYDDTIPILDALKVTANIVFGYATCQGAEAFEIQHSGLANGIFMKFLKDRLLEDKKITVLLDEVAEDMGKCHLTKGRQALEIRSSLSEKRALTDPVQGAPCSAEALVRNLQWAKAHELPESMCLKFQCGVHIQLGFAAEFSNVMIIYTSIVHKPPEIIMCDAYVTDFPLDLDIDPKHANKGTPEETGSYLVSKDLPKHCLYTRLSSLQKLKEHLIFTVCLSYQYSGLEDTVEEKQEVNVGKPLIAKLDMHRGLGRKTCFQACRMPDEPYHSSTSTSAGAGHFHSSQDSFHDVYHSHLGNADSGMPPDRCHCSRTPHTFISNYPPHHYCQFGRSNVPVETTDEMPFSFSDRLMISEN
Outline: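 Murine CD4+ T cells were treated with a dose titration of the test compound or DMSO, then stimulated with PMA plus ionomycin. MALT1 activity was read by flow cytometry as the CYLD C-terminal cleavage product. Detection used the in-house neoepitope monoclonal 25F10, which recognizes both human and mouse cleaved CYLD. Median fluorescence intensity was compared with DMSO-treated cells. n = 3, mean ± SEM.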

[3] = test system: D4M.3A murine melanoma tumor spheroids; assay: Viability of cell-line-derived D4M.3A tumor spheroids; format: cell-based, mouse; details: doses up to 10 μM; day 4
Outline: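 D4M.3A cell-line-derived tumor spheroids were embedded in collagen in a 3D microfluidic device (gel set 30 min, 37 °C). They were cultured in DMEM with the test compound at 0.3–10 μM for 4 days. Live/dead staining used Hoechst 33342/propidium iodide (45 min, 37 °C, 5% CO2), followed by fluorescence imaging and total raw cell area per dye. Live signal was expressed as percent change or log2 fold change relative to untreated control.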

MC38 MDOTS = assay: Viability of MC38 MDOTS; format: cell-based, mouse; details: day 6
Outline: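 MC38-derived spheroids kept their resident immune cells. They were mixed with collagen, loaded into the central gel region of a 3D microfluidic device, and set for 30 min at 37 °C. They were then hydrated with DMEM containing test compound 3 μM ± anti-mouse IFNγ 10 μg/mL, or anti-IFNγ alone, for 6 days. Viability was read by Hoechst 33342/propidium iodide staining (45 min, 37 °C, 5% CO2) and fluorescence imaging of total cell area per dye. Live signal was expressed as percent or log2 fold change versus control.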

pKa = format: physicochemical
[4] = Octanol-water partition coefficient; format: physicochemical
Aqueous solubility = format: physicochemical
Caco-2 = Caco-2 permeability; format: in vitro ADME; details: Caco-2 assay
P-gp = P-gp (Homo sapiens, UniProt P08183); assay: MDCK-MDR1 permeability; format: in vitro ADME
P-gp, sequence (P08183 whole entry): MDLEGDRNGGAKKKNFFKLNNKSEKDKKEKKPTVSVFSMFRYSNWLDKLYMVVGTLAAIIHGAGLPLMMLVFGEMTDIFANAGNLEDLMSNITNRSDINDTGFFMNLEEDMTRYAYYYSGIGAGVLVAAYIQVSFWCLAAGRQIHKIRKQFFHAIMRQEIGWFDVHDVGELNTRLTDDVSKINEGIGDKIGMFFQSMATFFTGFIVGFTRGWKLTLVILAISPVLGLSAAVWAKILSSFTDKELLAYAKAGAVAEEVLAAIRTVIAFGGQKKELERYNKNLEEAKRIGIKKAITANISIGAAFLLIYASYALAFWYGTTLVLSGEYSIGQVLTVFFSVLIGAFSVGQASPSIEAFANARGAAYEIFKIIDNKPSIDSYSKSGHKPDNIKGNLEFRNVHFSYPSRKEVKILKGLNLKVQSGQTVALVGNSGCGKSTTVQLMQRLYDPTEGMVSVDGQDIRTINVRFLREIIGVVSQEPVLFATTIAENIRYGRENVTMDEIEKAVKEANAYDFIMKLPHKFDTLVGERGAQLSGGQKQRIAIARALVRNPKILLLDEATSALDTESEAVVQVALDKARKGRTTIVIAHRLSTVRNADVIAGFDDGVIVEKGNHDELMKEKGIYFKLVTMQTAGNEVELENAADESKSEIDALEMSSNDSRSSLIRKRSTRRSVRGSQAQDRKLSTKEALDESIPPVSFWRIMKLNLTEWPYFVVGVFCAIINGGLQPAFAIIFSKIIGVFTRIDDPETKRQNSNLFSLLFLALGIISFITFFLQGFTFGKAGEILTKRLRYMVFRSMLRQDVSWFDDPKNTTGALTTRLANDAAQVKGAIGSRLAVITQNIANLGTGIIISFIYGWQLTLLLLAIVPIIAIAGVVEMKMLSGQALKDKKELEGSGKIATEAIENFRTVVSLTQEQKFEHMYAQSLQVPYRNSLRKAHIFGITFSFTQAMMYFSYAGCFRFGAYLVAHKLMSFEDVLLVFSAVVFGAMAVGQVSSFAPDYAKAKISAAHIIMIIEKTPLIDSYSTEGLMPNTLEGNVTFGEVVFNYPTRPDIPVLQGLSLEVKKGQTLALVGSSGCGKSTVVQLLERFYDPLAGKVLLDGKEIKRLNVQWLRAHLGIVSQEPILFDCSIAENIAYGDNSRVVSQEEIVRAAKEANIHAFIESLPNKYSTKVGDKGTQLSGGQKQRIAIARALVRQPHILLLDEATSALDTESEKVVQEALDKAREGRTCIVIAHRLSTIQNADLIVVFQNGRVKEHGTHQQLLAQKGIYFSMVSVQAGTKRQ

[5] = Plasma pharmacokinetics in male C57BL/6J mice after a single dose; format: in vivo; details: non-tumor-bearing animals
MALT1 [6] = details: cited from earlier work
Tregs [7] = details: rats; efficacious treatment; cited from earlier work
Tregs [8] = details: dogs; efficacious treatment; cited from earlier work
Tregs [9] = details: mice; 8 mg/kg twice a day IP and 16 mg/kg every day IP; cited from earlier work

SMILES: CN1CCC[C@H](CN2c3ccccc3Sc3ccccc32)C1 [(S)-mepazine]
pKa (pKa): 9.2
logP [4]: 5.29
solubility (in words) (Aqueous solubility): apparent pH-dependent solubility
mean apparent AB permeability coefficient (Caco-2): 13.73 ± 0.15 × 10^−6 cm/s
P-gp substrate (P-gp): not a P-gp substrate
Tmax [5]: ≤ 2 h

SMILES: CO[C@@H](C)c1c(NC(=O)Nc2ccnc(C(F)(F)F)c2)cnc2cc(Cl)nn12 [MLT-943]
IC50 (MALT1 [6]): < 0.01 µM
Treg numbers (Tregs [7]): rapid reduction of Tregs
pathology developing after Treg reduction (Tregs [7]): reversible immune dysregulation, polyendocrinopathy, enteropathy, X-linked (IPEX)-like pathology
Treg numbers (Tregs [8]): rapid reduction of Tregs

SMILES: CN1CCCC(CN2c3ccccc3Sc3ccccc32)C1 (racemic) [mepazine racemate, mepazine]
Treg frequencies in peripheral blood (Tregs [9]): no effect

More lines, main results first:

peak concentrations in mouse plasma [1]: ≤ 1.3 µM
drug concentrations in tumor tissue ([1]; over the following 24 hours): 3000 to 10000 nM
circulating Treg frequencies (circulating Tregs): No change; also recorded: no effect
SMILES: CN1CCC[C@H](CN2c3ccccc3Sc3ccccc32)C1.O=C(O)CCC(=O)O [MPT-0118, (S)-mepazine succinate]
tumor growth, comparison of both salt forms (D4M.3A): comparable effects on tumor growth
tumor growth, combination effect (D4M.3A): clear synergy
tumor growth response (D4M.3A): consistently responded
tumor growth, combination effect (B16.F10): clear synergy
frequency of IFNγ+ Tregs (percentage of total tumor-infiltrating Tregs) (tumor-infiltrating Tregs): 8.9 ± 1.01%
effects on PDOTS with anti-IFNγ neutralizing antibody (PDOTS): reversed

MALT1 inhibition (MALT1 [2]; 3 μM): roughly 75%
MALT1 inhibition (MALT1 [2]; 10 μM): ~95%
IC50 (MALT1 [2]; read-out: IC50 (MALT1-cleaved CYLD-ct), murine splenic CD4+ T cells stimulated with PMA/ionomycin): 1.13 µM
SMILES: CN1CCC[C@H](CN2c3ccccc3Sc3ccccc32)C1.Cl [MPT-0308, (S)-mepazine hydrochloride]
tumor growth, combination effect (MC38; high dose in combination with anti-PD-1, MC38 model): additive effect
tumor growth (MC38; monotherapy, immunogenic MC38 model): significant inhibition of tumor growth
tumor growth, comparison of both salt forms (D4M.3A): comparable effects on tumor growth
tumor growth, combination effect (D4M.3A): clear synergy
tumor growth response (D4M.3A): consistently responded
tumor growth, combination effect (B16.F10): clear synergy
frequency of IFNγ+ Tregs (percentage of total tumor-infiltrating Tregs) (tumor-infiltrating Tregs): 8.9 ± 1.01%
viability of tumor spheroids lacking immune cells and tumor stroma [3]: not affected
antitumor activity in MDOTS with anti-IFNγ neutralizing antibody (MC38 MDOTS; 3 μM + anti-mouse IFNγ 10 μg/mL): reversed
antitumor activity in MDOTS (MC38 MDOTS; 3 μM): active
